Values belong to the compound of their own block, whether it stands above or below them. The source made the active and inactive calls. The calls are words filed in the database; no cut-off is given here.
What was measured:
[1] = target: Death-associated protein kinase 2 (Homo sapiens) (UniProt Q9UIK4); experiment: Inhibition of DAPK2 (unknown origin) assessed as residual enzyme activity at 10 uM by Ambit kinase binding assay relative to control
[2] = target: Inhibitor of nuclear factor kappa-B kinase subunit alpha (Homo sapiens) (UniProt O15111); experiment: Inhibition of IKK-alpha (unknown origin) assessed as residual enzyme activity at 10 uM by Ambit kinase binding assay relative to control
[3] = target: Inhibitor of nuclear factor kappa-B kinase subunit epsilon (Homo sapiens) (UniProt Q14164); experiment: Inhibition of IKK-epsilon (unknown origin) assessed as residual enzyme activity at 10 uM by Ambit kinase binding assay relative to control
Sequence of Inhibitor of nuclear factor kappa-B kinase subunit epsilon (Homo sapiens) (Q14164 whole entry): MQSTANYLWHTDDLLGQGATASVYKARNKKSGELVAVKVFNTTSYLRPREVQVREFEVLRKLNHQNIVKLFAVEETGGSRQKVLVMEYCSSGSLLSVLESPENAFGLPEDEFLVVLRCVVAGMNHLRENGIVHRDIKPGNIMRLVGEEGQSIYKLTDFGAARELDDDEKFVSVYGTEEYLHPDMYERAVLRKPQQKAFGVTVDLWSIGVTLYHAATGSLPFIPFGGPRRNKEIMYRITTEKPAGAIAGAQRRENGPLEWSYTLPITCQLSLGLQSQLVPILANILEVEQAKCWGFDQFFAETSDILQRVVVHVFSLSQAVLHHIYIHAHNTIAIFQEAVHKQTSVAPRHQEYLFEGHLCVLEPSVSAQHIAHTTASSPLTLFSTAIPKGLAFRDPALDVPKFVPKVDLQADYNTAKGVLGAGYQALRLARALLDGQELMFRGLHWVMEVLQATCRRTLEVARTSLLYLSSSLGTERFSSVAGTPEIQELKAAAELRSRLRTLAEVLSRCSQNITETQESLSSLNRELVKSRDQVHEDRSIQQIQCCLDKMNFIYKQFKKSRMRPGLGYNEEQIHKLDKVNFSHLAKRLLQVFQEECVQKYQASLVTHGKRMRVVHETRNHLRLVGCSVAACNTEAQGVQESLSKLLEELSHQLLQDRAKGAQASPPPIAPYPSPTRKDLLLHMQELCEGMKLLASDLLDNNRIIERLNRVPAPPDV

[4] = target: Serine/threonine-protein kinase 38-like (Homo sapiens) (UniProt Q9Y2H1); experiment: Inhibition of NDR2 (unknown origin) assessed as residual enzyme activity at 10 uM by Ambit kinase binding assay relative to control
Sequence of Serine/threonine-protein kinase 38-like (Homo sapiens) (Q9Y2H1 2-464 limits assumed): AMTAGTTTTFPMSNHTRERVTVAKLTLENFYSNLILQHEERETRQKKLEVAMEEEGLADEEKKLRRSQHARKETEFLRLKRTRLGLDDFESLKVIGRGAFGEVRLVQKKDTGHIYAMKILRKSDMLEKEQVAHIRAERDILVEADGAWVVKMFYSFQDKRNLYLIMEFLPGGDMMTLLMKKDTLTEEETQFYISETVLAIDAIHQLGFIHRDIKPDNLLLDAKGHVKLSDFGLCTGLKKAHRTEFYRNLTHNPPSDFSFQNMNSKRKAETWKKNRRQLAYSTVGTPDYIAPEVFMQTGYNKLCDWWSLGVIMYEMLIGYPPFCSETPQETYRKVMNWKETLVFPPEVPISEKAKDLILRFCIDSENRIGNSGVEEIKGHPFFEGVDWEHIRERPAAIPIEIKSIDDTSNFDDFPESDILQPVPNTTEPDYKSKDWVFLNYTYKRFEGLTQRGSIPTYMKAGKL

[5] = target: Serine/threonine-protein kinase Nek1 (Homo sapiens) (UniProt Q96PY6); experiment: Inhibition of NEK1 (unknown origin) assessed as residual enzyme activity at 10 uM by Ambit kinase binding assay relative to control
[6] = target: Mitogen-activated protein kinase 12 (Homo sapiens) (UniProt P53778); experiment: Inhibition of p38-gamma (unknown origin) assessed as residual enzyme activity at 10 uM by Ambit kinase binding assay relative to control
Sequence of Mitogen-activated protein kinase 12 (Homo sapiens) (P53778 whole entry): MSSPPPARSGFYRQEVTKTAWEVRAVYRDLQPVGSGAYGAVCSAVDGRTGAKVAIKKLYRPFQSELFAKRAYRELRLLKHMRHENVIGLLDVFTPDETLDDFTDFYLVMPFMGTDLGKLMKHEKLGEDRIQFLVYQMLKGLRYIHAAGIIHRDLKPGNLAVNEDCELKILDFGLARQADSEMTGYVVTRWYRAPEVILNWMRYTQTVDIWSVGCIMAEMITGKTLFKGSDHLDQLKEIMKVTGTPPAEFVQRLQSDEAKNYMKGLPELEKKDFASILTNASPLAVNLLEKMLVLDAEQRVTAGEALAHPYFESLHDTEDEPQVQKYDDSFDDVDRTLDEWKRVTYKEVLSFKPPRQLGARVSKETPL

[7] = target: Receptor-interacting serine/threonine-protein kinase 4 (Homo sapiens) (UniProt P57078); experiment: Inhibition of RIPK4 (unknown origin) assessed as residual enzyme activity at 10 uM by Ambit kinase binding assay relative to control
Sequence of Receptor-interacting serine/threonine-protein kinase 4 (Homo sapiens) (P57078 whole entry, the tested form may be a part): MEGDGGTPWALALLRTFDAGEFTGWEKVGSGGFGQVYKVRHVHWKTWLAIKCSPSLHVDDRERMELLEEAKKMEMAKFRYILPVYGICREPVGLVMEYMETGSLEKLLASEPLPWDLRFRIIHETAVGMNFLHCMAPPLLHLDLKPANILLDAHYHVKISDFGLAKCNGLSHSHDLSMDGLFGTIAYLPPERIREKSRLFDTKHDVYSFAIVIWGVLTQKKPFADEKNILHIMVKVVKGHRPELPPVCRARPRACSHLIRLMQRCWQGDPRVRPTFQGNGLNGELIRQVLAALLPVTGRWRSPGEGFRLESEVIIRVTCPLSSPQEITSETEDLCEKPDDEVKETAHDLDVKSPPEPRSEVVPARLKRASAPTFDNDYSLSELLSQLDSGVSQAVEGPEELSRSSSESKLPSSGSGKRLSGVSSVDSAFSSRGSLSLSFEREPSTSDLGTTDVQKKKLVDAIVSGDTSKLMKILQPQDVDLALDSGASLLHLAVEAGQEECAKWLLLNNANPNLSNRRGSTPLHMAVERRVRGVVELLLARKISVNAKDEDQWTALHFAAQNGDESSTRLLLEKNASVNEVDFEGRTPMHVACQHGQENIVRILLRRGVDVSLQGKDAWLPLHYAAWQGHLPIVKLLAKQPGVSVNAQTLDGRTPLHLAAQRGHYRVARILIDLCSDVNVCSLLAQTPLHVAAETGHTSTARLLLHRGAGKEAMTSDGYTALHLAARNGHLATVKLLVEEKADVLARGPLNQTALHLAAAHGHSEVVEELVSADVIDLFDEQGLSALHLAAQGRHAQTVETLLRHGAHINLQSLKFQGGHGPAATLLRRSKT

[8] = target: Ribosomal protein S6 kinase alpha-1 (Homo sapiens) (UniProt Q15418); experiment: Inhibition of RPS6KA1 kinase domain 2 (unknown origin) assessed as residual enzyme activity at 10 uM by Ambit kinase binding assay relative to control
Sequence of Ribosomal protein S6 kinase alpha-1 (Homo sapiens) (Q15418 whole entry, the tested form may be a part): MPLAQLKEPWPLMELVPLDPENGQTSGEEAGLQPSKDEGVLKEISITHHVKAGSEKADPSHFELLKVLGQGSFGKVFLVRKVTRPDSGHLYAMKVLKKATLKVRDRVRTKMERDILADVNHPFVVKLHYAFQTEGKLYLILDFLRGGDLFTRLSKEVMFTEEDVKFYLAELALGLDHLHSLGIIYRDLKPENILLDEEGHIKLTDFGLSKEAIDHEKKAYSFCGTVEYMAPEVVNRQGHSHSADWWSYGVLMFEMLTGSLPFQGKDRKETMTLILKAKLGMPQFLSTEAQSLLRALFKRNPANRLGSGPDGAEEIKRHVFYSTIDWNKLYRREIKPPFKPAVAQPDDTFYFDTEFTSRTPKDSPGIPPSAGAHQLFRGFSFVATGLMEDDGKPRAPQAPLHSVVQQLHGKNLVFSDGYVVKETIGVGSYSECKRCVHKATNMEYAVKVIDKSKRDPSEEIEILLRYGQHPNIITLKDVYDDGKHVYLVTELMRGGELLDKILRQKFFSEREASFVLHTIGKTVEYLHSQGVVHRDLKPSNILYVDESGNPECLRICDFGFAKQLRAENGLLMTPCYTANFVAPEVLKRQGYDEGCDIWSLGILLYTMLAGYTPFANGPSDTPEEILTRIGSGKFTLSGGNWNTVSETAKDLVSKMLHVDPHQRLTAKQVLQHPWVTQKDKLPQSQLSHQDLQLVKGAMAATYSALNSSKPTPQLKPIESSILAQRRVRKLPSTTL

[9] = target: SRSF protein kinase 1 (Homo sapiens) (UniProt Q96SB4); experiment: Inhibition of SRPK1 (unknown origin) assessed as residual enzyme activity at 10 uM by Ambit kinase binding assay relative to control
Sequence of SRSF protein kinase 1 (Homo sapiens) (Q96SB4 whole entry): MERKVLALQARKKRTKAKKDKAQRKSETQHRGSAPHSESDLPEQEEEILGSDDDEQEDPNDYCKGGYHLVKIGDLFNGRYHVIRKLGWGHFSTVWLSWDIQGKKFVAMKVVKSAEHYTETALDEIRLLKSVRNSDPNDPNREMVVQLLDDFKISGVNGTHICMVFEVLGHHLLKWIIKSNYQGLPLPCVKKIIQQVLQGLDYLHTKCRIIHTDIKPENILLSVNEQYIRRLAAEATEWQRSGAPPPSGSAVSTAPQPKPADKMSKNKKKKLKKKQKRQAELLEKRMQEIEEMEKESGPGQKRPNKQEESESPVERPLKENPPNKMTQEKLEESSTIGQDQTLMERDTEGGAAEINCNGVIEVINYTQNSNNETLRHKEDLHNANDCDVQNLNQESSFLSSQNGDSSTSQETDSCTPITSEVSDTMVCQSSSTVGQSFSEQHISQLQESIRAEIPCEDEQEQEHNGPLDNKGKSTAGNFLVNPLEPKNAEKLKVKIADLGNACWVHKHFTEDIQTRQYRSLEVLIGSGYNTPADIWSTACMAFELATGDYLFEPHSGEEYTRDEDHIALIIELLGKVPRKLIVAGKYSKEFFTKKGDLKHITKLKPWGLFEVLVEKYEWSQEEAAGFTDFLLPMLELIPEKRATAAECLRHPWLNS

[10] = target: SRSF protein kinase 3 (Homo sapiens) (UniProt Q9UPE1); experiment: Inhibition of SRPK3 (unknown origin) assessed as residual enzyme activity at 10 uM by Ambit kinase binding assay relative to control
Sequence of SRSF protein kinase 3 (Homo sapiens) (Q9UPE1 whole entry): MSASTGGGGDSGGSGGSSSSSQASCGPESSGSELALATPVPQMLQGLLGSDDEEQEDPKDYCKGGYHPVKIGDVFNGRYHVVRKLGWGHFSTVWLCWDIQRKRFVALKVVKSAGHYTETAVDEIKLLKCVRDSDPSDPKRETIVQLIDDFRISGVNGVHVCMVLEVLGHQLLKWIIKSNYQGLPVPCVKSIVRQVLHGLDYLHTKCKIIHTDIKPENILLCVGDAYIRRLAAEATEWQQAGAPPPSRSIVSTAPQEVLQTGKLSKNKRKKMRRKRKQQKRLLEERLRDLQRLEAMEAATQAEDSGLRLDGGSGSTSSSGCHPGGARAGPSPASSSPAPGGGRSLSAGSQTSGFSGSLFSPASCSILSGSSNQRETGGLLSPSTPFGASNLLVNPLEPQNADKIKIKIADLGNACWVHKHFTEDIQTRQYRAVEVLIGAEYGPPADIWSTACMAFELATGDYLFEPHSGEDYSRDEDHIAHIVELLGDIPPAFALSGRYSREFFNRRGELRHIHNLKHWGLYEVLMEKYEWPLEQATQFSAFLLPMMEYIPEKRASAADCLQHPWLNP

[11] = target: Serine/threonine-protein kinase 16 (Homo sapiens) (UniProt O75716); experiment: Inhibition of STK16 (unknown origin) assessed as residual enzyme activity at 10 uM by Ambit kinase binding assay relative to control
Sequence of Serine/threonine-protein kinase 16 (Homo sapiens) (O75716 whole entry): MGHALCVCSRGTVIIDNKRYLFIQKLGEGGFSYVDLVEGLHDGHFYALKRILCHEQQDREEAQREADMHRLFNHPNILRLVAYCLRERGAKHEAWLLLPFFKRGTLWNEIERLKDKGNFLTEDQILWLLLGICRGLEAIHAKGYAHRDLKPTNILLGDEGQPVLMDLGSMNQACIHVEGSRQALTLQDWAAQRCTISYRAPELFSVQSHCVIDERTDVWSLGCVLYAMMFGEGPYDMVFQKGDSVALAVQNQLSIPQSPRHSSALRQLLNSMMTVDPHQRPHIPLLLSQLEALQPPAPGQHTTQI

[12] = test system: U2OS; experiment: Reversal of nocodazole-induced mitotic arrest in human U2OS cells assessed as decrease in cyclin B level at 10 uM incubated for 4 hrs in presence of MG132 by immunoblot analysis; type: functional, cell-based
[13] = target: Tyrosine-protein kinase receptor UFO (Homo sapiens) (UniProt P30530); experiment: Inhibition of AXL (unknown origin) assessed as residual enzyme activity at 10 uM by Ambit kinase binding assay relative to control
[14] = target: Protein-tyrosine kinase 2-beta (Homo sapiens, UniProt Q14289); experiment: Inhibition of PTK2B (unknown origin) assessed as residual enzyme activity at 10 uM by Ambit kinase binding assay relative to control
[15] = target: Activated CDC42 kinase 1 (Homo sapiens, UniProt Q07912); experiment: Inhibition of TNK2 (unknown origin) assessed as residual enzyme activity at 10 uM by Ambit kinase binding assay relative to control
[16] = test system: U2OS; experiment: Reversal of paclitaxel-induced mitotic arrest in human U2OS cells assessed as accumulation of 4N phosphorylated Histone H3-negative cells incubated for 16 hrs by flow cytometry; type: functional, cell-based; conditions: dose 5-10 µM
[17] = test system: U2OS; experiment: Reversal of paclitaxel-induced mitotic arrest in human U2OS cells assessed as Ser10 phosphorylated Histone H3-positive 4c population at 5 uM incubated for 16 hrs by flow cytometry (reference value: 25 %); type: functional
[18] = test system: U2OS; experiment: Initiation of anaphase in human U2OS cells expressing histone H2B-GFP measured for 60 mins by fluorescence time-lapse microscopy; type: functional, cell-based; conditions: dose 5-10 µM
Summary of the method: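 U2OS H2B-GFP cells were given DMSO or inhibitor and imaged by fluorescence time-lapse at 37°C, 5% CO₂, one frame every 2 min. NEBD-to-anaphase time was scored for 100 cells per population and plotted as cumulative percentage initiating anaphase.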

[19] = test system: U2OS; experiment: Induction of aneuploidy in UTRM10 cells (unknown origin) expressing LAP-tagged Mps1 M602Q mutant at 5 uM treated for 48 hrs by FACS analysis; type: functional, cell-based
Summary of the method: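 UTRM10 cells expressing RNAi-resistant LAP-Mps1 WT or M602Q were treated with compound or DMSO for 48 h, then DNA content was analysed by FACS.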

[20] = test system: UTRM10; experiment: Induction of aneuploidy in UTRM10 cells (unknown origin) expressing LAP-tagged Mps1 M602Q mutant co-transfected with H2B-EYFP at 10 uM by time-lapse microscopy; type: functional, cell-based
Summary of the method: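 UTRM10 LAP-Mps1 cells transfected with H2B-EYFP were treated and imaged by time-lapse in a heated chamber (37°C, 5% CO2).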

[21] = target: Aurora kinase B (Homo sapiens) (UniProt Q96GD4); experiment: Inhibition of Aurora B activation in human U2OS cells by Western blot analysis; type: cell-based
Sequence of Aurora kinase B (Homo sapiens) (Q96GD4 whole entry): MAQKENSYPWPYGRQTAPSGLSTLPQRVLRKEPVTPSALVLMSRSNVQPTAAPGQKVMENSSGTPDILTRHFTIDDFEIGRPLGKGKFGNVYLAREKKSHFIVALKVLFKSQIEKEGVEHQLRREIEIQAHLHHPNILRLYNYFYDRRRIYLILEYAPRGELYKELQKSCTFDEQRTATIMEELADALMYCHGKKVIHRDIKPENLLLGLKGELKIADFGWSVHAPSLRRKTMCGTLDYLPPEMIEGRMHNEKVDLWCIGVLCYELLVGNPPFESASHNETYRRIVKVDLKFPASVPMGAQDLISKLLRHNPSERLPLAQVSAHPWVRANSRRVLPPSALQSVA

[22] = test system: U2OS; experiment: Effect on thymidine-treated human U2OS cell populations after two cell doubling at 10 uM incubated for 4 hrs followed by thymidine release by immunofluorescence imaging analysis; type: functional, cell-based
[23] = test system: HCT-116; experiment: Induction of accumulation of human HCT-116 cells with <2N DNA content at 10 uM incubated for 4 days by FACS analysis; type: functional, cell-based; conditions: time 4.0 day
Summary of the method: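 HCT116 cells were treated with 10 μM compound or DMSO vehicle for the indicated times up to 96 h, then DNA content was profiled by flow cytometry.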

[24] = test system: HCT-116; experiment: Antiproliferative activity against human HCT-116 with BAX-/- cells at 10 uM incubated for 4 days by Syto60 staining based assay; type: functional, cell-based; conditions: time 4.0 day
Summary of the method: (§1)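 Proliferation read by Syto60 nucleic acid stain fluorescence (excitation 635 nm, emission 695 nm) after treatment for up to 96 h. Each time point normalized to its DMSO control. Mean ± SD from 4 independent experiments. Cells kept at 37°C, 5% CO2 in 10% FBS-supplemented medium.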

[25] = test system: MCF-10A; experiment: Antiproliferative activity against human MCF-10A cells at 10 uM incubated for 4 days by Syto60 staining based assay; type: toxicity, cell-based; conditions: 96 h, time 4 day; summary of the method: as §1
[26] = test system: HeLa; experiment: Antiproliferative activity against human HeLa cells assessed as loss of clonal survival upto 10 uM incubated for 10 days by crystal violet staining based assay; type: functional, cell-based; conditions: time 10.0 day
Summary of the method: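 Colony outgrowth: cells plated at 200 cells per 60-mm dish, exposed to compound or DMSO vehicle and stained with crystal violet after 10 days. HCT116 grown in McCoy's 5A; A549 and HeLa in DMEM; hTERT-RPE1 in DMEM/F-12. All media had 10% FBS and penicillin/streptomycin, 37°C, 5% CO2. Quantified from 3 independent experiments, mean + SD, Student's t test.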

[27] = test system: MCF-10A; experiment: Antiproliferative activity against human MCF-10A cells assessed as loss of clonal survival upto 25 uM incubated for 10 days by crystal violet staining based assay; type: toxicity, cell-based; conditions: 240 h, time 10 day
[28] = target: Insulin receptor (Homo sapiens, UniProt P06213); experiment: Binding affinity to INSR (unknown origin) assessed as dissociation constant by Ambit kinase binding assay

Activity [2]: 0.1%
Activity [3]: 12%
Activity [4]: 28%
Activity [5]: 15%
Activity [6]: 21%
Activity [7]: 2.2%
Activity [8]: 3.8%
Activity [9]: 32%
Activity [10]: 32%
Activity [11]: 1.4%
Structure (SMILES): O=C1c2ccccc2-c2n[nH]c3cccc1c23
Activity [1]: 4.1%

Activity [13]: 19%
Activity [14]: 0.1%
Activity [15]: 14%
inhibition [21]: Active
Kd [28]: 470 nM
Structure (SMILES): COc1cc(N2CCC(O)CC2)ccc1Nc1cc(Nc2ccccc2S(=O)(=O)C(C)C)c2cc[nH]c2n1
Activity [12]: inactive
Activity [16]: Dose-Dependent Effect
Activity [17]: 15%
Activity [18]: Dose-Dependent Effect
Activity [19]: Active
Activity [20]: inactive
Activity [22]: inactive
Activity [23]: Active
Activity [24]: Active
Activity [25]: Toxic
Activity [26]: Active
Activity [27]: Toxic

From ChEMBL document CHEMBL5705891, “Small-molecule kinase inhibitors provide insight into Mps1 cell cycle function” (Nat Chem Biol, 2010)
